# Measurements taken from ChEMBL document CHEMBL3769357, “Phosphoramidate protides of five flavones and their antiproliferative activity against HepG2 and L-O2 cell lines” (Eur J Med Chem, 2016).
# Tests used:
# HepG2 [1] = assay: Antiproliferative activity against human HepG2 cells after 48 hrs by MTT assay; format: functional, cell-based; settings: HepG2, 48 h
# Procedure, shortened: (§1)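 After 48 h, MTT (5 mg/mL in PBS) added, 4 h at 37 °C, DMSO added, absorbance read at 570 nm. IC50 is the 50% growth-inhibition concentration, mean of three independent experiments.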
# [2] = Cytotoxicity against human LO2 cells after 48 hrs by MTT assay; format: cell-based; settings: L02, 48 h; procedure, shortened: as §1
# HepG2 [3] = assay: Selectivity index, ratio of IC50 for human LO2 cells to human HepG2 cells
# HepG2 [4] = assay: Induction of apoptosis in human HepG2 cells assessed as early apoptotic cells at IC50 after 4 hrs by annexin V-FITC/propidium iodide staining-based flow cytometry (reference value: 0.41%); format: functional
# HepG2 [5] = assay: Induction of cell cycle arrest in human HepG2 cells assessed as accumulation at S phase at IC50 after 24 hrs by propidium iodide staining-based flow cytometry (reference value: 16.1%); format: functional
# HepG2 [6] = assay: Induction of apoptosis in human HepG2 cells assessed as viable cells at IC50 after 4 hrs by annexin V-FITC/propidium iodide staining-based flow cytometry (reference value: 98.6%); format: functional
# HepG2 [7] = assay: Induction of apoptosis in human HepG2 cells assessed as late apoptotic cells at IC50 after 24 hrs by annexin V-FITC/propidium iodide staining-based flow cytometry (reference value: 1.77%); format: functional
# HepG2 [8] = assay: Induction of apoptosis in human HepG2 cells assessed as viable cells at IC50 after 24 hrs by annexin V-FITC/propidium iodide staining-based flow cytometry (reference value: 90.5%); format: functional
# HepG2 [9] = assay: Induction of apoptosis in human HepG2 cells assessed as nectrotic cells at IC50 after 4 hrs by annexin V-FITC/propidium iodide staining-based flow cytometry (reference value: 0.46%); format: functional
# HepG2 [10] = assay: Induction of apoptosis in human HepG2 cells assessed as nectrotic cells at IC50 after 24 hrs by annexin V-FITC/propidium iodide staining-based flow cytometry (reference value: 6.70%); format: functional
# HepG2 [11] = assay: Induction of apoptosis in human HepG2 cells assessed as early apoptotic cells at IC50 after 24 hrs by annexin V-FITC/propidium iodide staining-based flow cytometry (reference value: 0.41%)
# HepG2 [12] = assay: Induction of cell cycle arrest in human HepG2 cells assessed as accumulation at G2/M phase at IC50 after 24 hrs by propidium iodide staining-based flow cytometry (reference value: 16.4%); format: functional
# HepG2 [13] = assay: Induction of apoptosis in human HepG2 cells assessed as late apoptotic cells at IC50 after 4 hrs by annexin V-FITC/propidium iodide staining-based flow cytometry (reference value: 0.53%); format: functional
# HepG2 [14] = assay: Induction of cell cycle arrest in human HepG2 cells assessed as accumulation at G0/G1 phase at IC50 after 24 hrs by propidium iodide staining-based flow cytometry (reference value: 67.5%); format: functional
Structure (SMILES),IC50 (HepG2 [1]) [µM],IC50 [2] [µM],Ratio IC50 (HepG2 [3]),further results
COC(=O)[C@H](Cc1ccccc1)NP(=O)(Oc1ccccc1)Oc1cc(O)c2c(=O)cc(-c3ccc(O)c(O)c3)oc2c1 (stereo not given in full),15.7,39.1,2.49,
COC(=O)[C@H](Cc1ccccc1)NP(=O)(Oc1ccccc1)Oc1cc(OC(C)=O)c2c(=O)cc(-c3ccc(OC(C)=O)c(OC(C)=O)c3)oc2c1 (stereo not given in full),27.1,30.3,1.118,
COC(=O)[C@H](Cc1ccccc1)NP(=O)(Oc1ccccc1)Oc1cc(OC(C)=O)c2c(=O)c(-c3ccc(OC(C)=O)cc3)coc2c1 (stereo not given in full),63.2,> 100,1.582,
COC(=O)[C@H](CC(C)C)NP(=O)(Oc1ccccc1)Oc1cc(OC(C)=O)c2c(=O)cc(-c3ccc(OC(C)=O)cc3)oc2c1 (stereo not given in full),22.1,59.8,2.706,
COC(=O)CNP(=O)(Oc1ccccc1)Oc1cc(O)c2c(=O)cc(-c3ccccc3)oc2c1 (stereo not given),42.6,96.5,2.265,
COC(=O)[C@H](C)NP(=O)(Oc1ccccc1)Oc1cc(O)c2c(=O)cc(-c3ccc(O)cc3)oc2c1 (stereo not given in full),34.7,35.3,1.017,
COC(=O)[C@@H](NP(=O)(Oc1ccccc1)Oc1cc(O)c2c(=O)cc(-c3ccccc3)oc2c1)C(C)C (stereo not given in full),21.1,> 100,>5,
COC(=O)[C@H](C)NP(=O)(Oc1ccccc1)Oc1cc(OC(C)=O)c2c(=O)c(-c3ccc(OC(C)=O)cc3)coc2c1 (stereo not given in full),6.6,11.9,1.803,Activity (HepG2 [4]): 0.74%; Activity (HepG2 [5]): 1.8%; Activity (HepG2 [6]): 97.07%; Activity (HepG2 [7]): 3.06%; Activity (HepG2 [8]): 74.34%; Activity (HepG2 [9]): 0.97%; Activity (HepG2 [10]): 18.62%; Activity (HepG2 [11]): 3.99%; Activity (HepG2 [12]): 96.6%; Activity (HepG2 [13]): 1.22%; Activity (HepG2 [14]): 1.6%
COC(=O)[C@H](C)NP(=O)(Oc1ccccc1)Oc1cc(O)c2c(=O)c(-c3ccc(O)cc3)coc2c1 (stereo not given in full),57.2,15.7,0.274,
O=c1cc(-c2ccccc2)oc2cc(O)cc(O)c12 [CHRYSIN],> 100,> 100,,
COC(=O)[C@H](Cc1ccccc1)NP(=O)(Oc1ccccc1)Oc1ccc2c(=O)c(-c3ccc(O)cc3)coc2c1 (stereo not given in full),52.1,39.3,0.754,
COC(=O)CNP(=O)(Oc1ccccc1)Oc1cc(O)c2c(=O)cc(-c3ccc(O)c(O)c3)oc2c1 (stereo not given),47.7,47.7,1,
COC(=O)[C@@H](NP(=O)(Oc1ccccc1)Oc1cc(O)c2c(=O)cc(-c3ccc(O)c(O)c3)oc2c1)C(C)C (stereo not given in full),16.6,8.2,0.494,
COC(=O)CNP(=O)(Oc1ccccc1)Oc1cc(OC(C)=O)c2c(=O)cc(-c3ccc(OC(C)=O)c(OC(C)=O)c3)oc2c1 (stereo not given),26.4,57.1,2.163,
COC(=O)[C@H](CC(C)C)NP(=O)(Oc1ccccc1)Oc1cc(OC(C)=O)c2c(=O)cc(-c3ccc(OC(C)=O)c(OC(C)=O)c3)oc2c1 (stereo not given in full),21,38.2,1.819,
COC(=O)[C@H](CC(C)C)NP(=O)(Oc1ccccc1)Oc1cc(O)c2c(=O)cc(-c3ccccc3)oc2c1 (stereo not given in full),> 100,> 100,,
COC(=O)[C@H](Cc1ccccc1)NP(=O)(Oc1ccccc1)Oc1ccc2c(=O)c(-c3ccc(OC(C)=O)cc3)coc2c1 (stereo not given in full),60.2,> 100,>1.66,
COC(=O)[C@@H](NP(=O)(Oc1ccccc1)Oc1cc(OC(C)=O)c2c(=O)cc(-c3ccc(OC(C)=O)cc3)oc2c1)C(C)C (stereo not given in full),18.4,29.4,1.59,
COC(=O)[C@H](C)NP(=O)(Oc1ccccc1)Oc1cc(OC(C)=O)c2c(=O)cc(-c3ccc(OC(C)=O)c(OC(C)=O)c3)oc2c1 (stereo not given in full),27.3,51.2,1.875,
COC(=O)CNP(=O)(Oc1ccccc1)Oc1ccc2c(=O)c(-c3ccc(OC(C)=O)cc3)coc2c1 (stereo not given),> 100,> 100,,
COC(=O)[C@@H](NP(=O)(Oc1ccccc1)Oc1cc(O)c2c(=O)cc(-c3ccc(O)cc3)oc2c1)C(C)C (stereo not given in full),27.3,26,0.952,

Structure (SMILES),IC50 (HepG2 [1]) [µM],IC50 [2] [µM],Ratio IC50 (HepG2 [3]),further results
COC(=O)[C@H](Cc1ccccc1)NP(=O)(Oc1ccccc1)Oc1cc(O)c2c(=O)c(-c3ccc(O)cc3)coc2c1 (stereo not given in full),> 100,> 100,,
COC(=O)[C@H](CC(C)C)NP(=O)(Oc1ccccc1)Oc1cc(OC(C)=O)c2c(=O)c(-c3ccc(OC(C)=O)cc3)coc2c1 (stereo not given in full),54,60.1,1.113,
COC(=O)[C@H](C)NP(=O)(Oc1ccccc1)Oc1ccc2c(=O)c(-c3ccc(OC(C)=O)cc3)coc2c1 (stereo not given in full),5.5,24.3,4.418,Activity (HepG2 [4]): 0.69%; Activity (HepG2 [5]): 1.2%; Activity (HepG2 [6]): 97.12%; Activity (HepG2 [7]): 2.56%; Activity (HepG2 [8]): 51.19%; Activity (HepG2 [9]): 0.76%; Activity (HepG2 [10]): 2.08%; Activity (HepG2 [11]): 44.16%; Activity (HepG2 [12]): 98.1%; Activity (HepG2 [13]): 1.43%; Activity (HepG2 [14]): 0.7%
COC(=O)[C@H](Cc1ccccc1)NP(=O)(Oc1ccccc1)Oc1cc(OC(C)=O)c2c(=O)cc(-c3ccc(OC(C)=O)cc3)oc2c1 (stereo not given in full),38.5,45.9,1.192,
COC(=O)[C@H](CC(C)C)NP(=O)(Oc1ccccc1)Oc1ccc2c(=O)c(-c3ccc(O)cc3)coc2c1 (stereo not given in full),66,47.7,0.723,
COC(=O)CNP(=O)(Oc1ccccc1)Oc1cc(O)c2c(=O)cc(-c3ccc(O)cc3)oc2c1 (stereo not given),59.7,71.5,1.198,
O=c1cc(-c2ccc(O)c(O)c2)oc2cc(O)cc(O)c12 [LUTEOLIN],34.7,> 100,>2.882,
COC(=O)CNP(=O)(Oc1ccccc1)Oc1cc(O)c2c(=O)c(-c3ccc(O)cc3)coc2c1 (stereo not given),> 100,44.5,<0.445,
C#Cc1cccc(Nc2ncnc3cc(OCCOC)c(OCCOC)cc23)c1 [ERLOTINIB],5.8,18.5,3.19,
COC(=O)[C@H](Cc1ccccc1)NP(=O)(Oc1ccccc1)Oc1cc(O)c2c(=O)cc(-c3ccccc3)oc2c1 (stereo not given in full),> 100,> 100,,
COC(=O)[C@H](CC(C)C)NP(=O)(Oc1ccccc1)Oc1ccc2c(=O)c(-c3ccc(OC(C)=O)cc3)coc2c1 (stereo not given in full),60,44.8,0.747,
COC(=O)[C@H](CC(C)C)NP(=O)(Oc1ccccc1)Oc1cc(O)c2c(=O)cc(-c3ccc(O)cc3)oc2c1 (stereo not given in full),37.2,52.8,1.419,
COC(=O)[C@H](CC(C)C)NP(=O)(Oc1ccccc1)Oc1cc(O)c2c(=O)c(-c3ccc(O)cc3)coc2c1 (stereo not given in full),72.3,48.2,0.667,
COC(=O)CNP(=O)(Oc1ccccc1)Oc1ccc2c(=O)c(-c3ccc(O)cc3)coc2c1 (stereo not given),48.8,> 100,2.049,
COC(=O)CNP(=O)(Oc1ccccc1)Oc1cc(OC(C)=O)c2c(=O)cc(-c3ccc(OC(C)=O)cc3)oc2c1 (stereo not given),47.8,> 100,>2.092,
COC(=O)[C@H](CC(C)C)NP(=O)(Oc1ccccc1)Oc1cc(O)c2c(=O)cc(-c3ccc(O)c(O)c3)oc2c1 (stereo not given in full),22.4,34,1.581,
COC(=O)CNP(=O)(Oc1ccccc1)Oc1cc(OC(C)=O)c2c(=O)c(-c3ccc(OC(C)=O)cc3)coc2c1 (stereo not given),39.7,55.2,1.39,
COC(=O)[C@H](C)NP(=O)(Oc1ccccc1)Oc1cc(O)c2c(=O)cc(-c3ccccc3)oc2c1 (stereo not given in full),35.3,62.3,1.765,
COC(=O)[C@H](Cc1ccccc1)NP(=O)(Oc1ccccc1)Oc1cc(O)c2c(=O)cc(-c3ccc(O)cc3)oc2c1 (stereo not given in full),36.6,> 100,>2.732,
COC(=O)[C@H](C)NP(=O)(Oc1ccccc1)Oc1ccc2c(=O)c(-c3ccc(O)cc3)coc2c1 (stereo not given in full),28.8,20.5,0.712,
